Measurements as given in ChEMBL document CHEMBL6083205, “A comprehensive apoptotic assessment of niloticin in cervical cancer cells: a tirucallane-type triterpenoid from Aphanamixis polystachya (Wall.) Parker” (RSC Med Chem, 2024).
Active and inactive are the calls of the source. No cut-off for these calls is given here.

What was measured:
HeLa [1] = assay: Induction of apoptosis in human HeLa cells assessed as proportion of viable cells at 7 uM by AnnexinV-FITC/PI staining based FACS analysis (reference value: 77.7%); type: functional
HeLa [2] = assay: Induction of cell cycle arrest in human HeLa cells assessed as proportion of cell accumulation at subG0 phase at 7 uM by propidium iodide staining based flow cytometry (reference value: 7.6%); type: functional
HeLa [3] = assay: Induction of mitochondrial membrane potential depolarization in human HeLa cells assessed as decrease in JC-1 aggregate to monomer ratio at 7 to 11 uM incubated for 24 hrs by JC-1 staining based fluorescence microscopic analysis; type: functional, cell-based; details: dose 7-11 µM
Summary of the method: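 HeLa treated for 24 h, then stained with JC-1 dye; red aggregate and green monomer fluorescence imaged on inverted microscope with FITC filter; aggregate-to-monomer ratio calculated relative to control; mean ± SD; scale bar 50 μm.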

HeLa [4] = assay: Induction of apoptosis in human HeLa cells assessed as proportion of early apoptotic cells at 11 uM by AnnexinV-FITC/PI staining based FACS analysis (reference value: 4.5%); type: functional
HeLa [5] = assay: Induction of apoptosis in human HeLa cells assessed as proportion of necrotic cells at 11 uM by AnnexinV-FITC/PI staining based FACS analysis (reference value: 3.4%); type: functional
HeLa [6] = assay: Induction of apoptosis in human HeLa cells assessed as DNA fragmentation by measuring CH-deformation with enhanced peak at 1420 to 1440 cm^-1 at 7 to 11 uM incubated for 24 hrs by surface-enhanced Raman spectroscopic analysis; type: functional, cell-based; details: dose 7-11 µM
Summary of the method: (§1)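 DNA isolated from control and 7 or 11 μM-treated HeLa, mixed 8:2 with 40–45 nm gold nanoparticles as SERS substrate, 10 min incubation; confocal Raman with 633 nm laser at 5 mW, 600 g/mm grating, 3 cm−1 resolution, 3 accumulations of 5 s integration.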

HeLa [7] = assay: Antimetastatic activity in human HeLa cells assessed as downregulation of Ki67 expression at 3 to 6 uM incubated for 24 hrs by DAPI staining based immunofluorescence analysis; type: functional, cell-based; details: dose 3-6 µM
Summary of the method: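 HeLa, 7 × 10^3 cells/well, treated at two concentrations for 24 h; fixed in 4% paraformaldehyde 15–30 min at 37 °C, permeabilised with 0.1% Triton-X 10 min, blocked in 5% BSA/PBST 1 h; Ki67 primary antibody overnight, then secondary antibody and DAPI counterstain; fluorescence microscopy imaging, fluorescence intensity quantified; mean ± SD.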

HeLa [8] = assay: Induction of apoptosis in human HeLa cells assessed as DNA fragmentation by measuring less intense peak for deoxyribose variation (1460-65 cm^-1) at 7 to 11 uM incubated for 24 hrs by surface-enhanced Raman spectroscopic analysis; type: functional, cell-based; details: dose 7-11 µM; summary of the method: as §1
HeLa [9] = assay: Induction of apoptosis in human HeLa cells assessed as cells with impaired membrane by measuring increase in pink colour intensity at 7 to 11 uM by APOP staining based microscopy; type: functional, cell-based; details: dose 7-11 µM
Summary of the method: (§2)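 HeLa exposed to 7 and 11 μM versus untreated control; live/dead staining either with acridine orange–ethidium bromide dual stain (fluorescence, FITC filter) or with APOPercentage dye (pink uptake, brightfield); imaged on inverted microscope.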

HeLa [10] = assay: Induction of cell cycle arrest in human HeLa cells assessed as proportion of cell accumulation at S phase at 7 uM by propidium iodide staining based flow cytometry (reference value: 15.9%); type: functional
HeLa [11] = assay: Induction of apoptosis in human HeLa cells assessed as cells with compromised membrane by measuring increase in red fluorescence intensity at 7 to 11 uM by acridine orange/ethidium bromide dual staining based fluorescence microscopy; type: functional, cell-based; details: dose 7-11 µM; summary of the method: as §2
HeLa [12] = assay: Induction of cell cycle arrest in human HeLa cells assessed as proportion of cell accumulation at G1 phase at 11 uM by propidium iodide staining based flow cytometry (reference value: 67.7%); type: functional
HeLa [13] = assay: Induction of cell cycle arrest in human HeLa cells assessed as downregulation of Cdk2 protein expression at 7 to 11 uM by western blot analysis; type: functional, cell-based; details: dose 7-11 µM
Summary of the method: (§3)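 Protein extracted from treated and untreated HeLa, BCA-quantified and normalised; SDS-PAGE, PVDF transfer, 5% skim milk block; primary antibodies 18 h at 4 °C, HRP secondary; chemiluminescent detection of Cdk-2, cyclin A2, cyclin B1, Cdc-25 with β-actin loading control.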

PANC-1 = assay: Antiproliferative activity against human PANC-1 cells assessed as inhibition of cell growth incubated for 24 hrs by MTT assay; type: functional, cell-based; details: PANC-1, 24 h
Summary of the method: (§4)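 Cells kept in DMEM with 10% FBS and 1% antibiotic-antimycotic at 37 °C and 5% CO2. Seeded at 8 × 10^3 cells per 100 μL and left 24 h, then exposed 24 h to 5, 10, 20, 50 or 100 μM. MTT at 0.5 mg/mL in HBSS was added for 2–4 h at 37 °C in the dark. Formazan was dissolved in DMSO, A570 was read, and IC50 was derived.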

HeLa [14] = assay: Induction of cell cycle arrest in human HeLa cells assessed as downregulation of Cyclin A2 protein expression at 7 to 11 uM by western blot analysis; type: functional, cell-based; details: dose 7-11 µM; summary of the method: as §3
HeLa [15] = assay: Antimetastatic activity in human HeLa cells assessed as inhibition of cell migration at 3 to 6 uM measured after 24 to 48 hrs by scratch wound assay; type: functional, cell-based; details: dose 3-6 µM, time 24-48 hrs
Summary of the method: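 HeLa monolayer formed 24 h after seeding, scratched with a pipette tip and washed with PBS; treated at 3 and 6 μM, untreated cells as control; wound imaged at 0, 24 and 48 h; percentage wound closure/area measured by image analysis.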

HeLa [16] = assay: Antiproliferative activity against human HeLa cells assessed as inhibition of cell growth incubated for 24 hrs by MTT assay; type: functional, cell-based; summary of the method: as §4
HeLa [17] = assay: Induction of apoptosis in human HeLa cells assessed as increase in number of cells with condensed nucleic acids at 7 to 11 uM incubated for 24 hrs by Hoechst 33342 staining based fluorescence light microscopy; type: functional, cell-based; details: dose 7-11 µM
Summary of the method: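 HeLa, 7 × 10^3 cells/well, treated 24 h at 7 and 11 μM; stained with Hoechst 33342 (1 μg mL−1 in PBS); condensed nuclei imaged through DAPI filter on inverted fluorescence microscope.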

HeLa [18] = assay: Induction of apoptosis in human HeLa cells assessed as proportion of late apoptotic cells at 7 uM by AnnexinV-FITC/PI staining based FACS analysis (reference value: 14.5%); type: functional
A549 = assay: Antiproliferative activity against human A549 cells assessed as inhibition of cell growth incubated for 24 hrs by MTT assay; type: functional, cell-based; details: A549, 24 h; summary of the method: as §4

C[C@@H](C[C@@H](O)[C@@H]1OC1(C)C)[C@@H]1CC[C@]2(C)C3=CC[C@H]4C(C)(C)C(=O)CC[C@]4(C)[C@H]3CC[C@@]12C
Activity (HeLa [1]): 38.3% | Activity (HeLa [2]): 25.6% | Activity (HeLa [3]): Active | Activity (HeLa [4]): 15.8% | Activity (HeLa [5]): 4.5% | Activity (HeLa [6]): Active | Activity (HeLa [7]): Active | Activity (HeLa [8]): Active | Activity (HeLa [9]): Active | Activity (HeLa [10]): 4.9% | Activity (HeLa [11]): Active | Activity (HeLa [12]): 44.1% | Activity (HeLa [13]): Active | IC50 (PANC-1): 16.5 µM | Activity (HeLa [14]): Active | Activity (HeLa [15]): Active | IC50 (HeLa [16]): 11.7 µM | Activity (HeLa [17]): Active | Activity (HeLa [18]): 10.1% | IC50 (A549): 30.6 µM
